The values that follow come from PubChem BioAssay.

Each structure is given as a SMILES string. The source made the active and inactive calls.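 The calls were made as follows, unless noted: active = inhibition above 20% together with a positive visual image hit; inconclusive = visual image hit but inhibition not above 20%; inactive = no visual image hit.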

A short description of assay [1]: inhibitors of TNFa-induced NFkB p65 translocation, primary screen, imaging, HUVEC, MLSMR starter and 10KST1 sets (AID 438).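 Also: compound added about 3h40 before a 20 min TNFalpha stimulation.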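 As to inhibition: signal is the nuclear over cytoplasmic p65 intensity ratio per well.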 The note with it: HUVEC TNFa-induced p65 nuclear translocation; cell count: measured here: nuclei count (cytotoxicity indicator), at 2.08 µM; inhibition: at 2 µM, stronger effect = higher value, 0% TNFa-plus-vehicle, 100% no-TNFa wells.
The nature of assay [2]: inhibitors of mutant huntingtin aggregation, primary screen, imaging, exon1htt(103Q)mCFP cells, high-content imaging (AID 483;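 active = visual image review flags a hit and inhibition of aggregation exceeds 20%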;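 also: compound exposure lasted 3 days before fixation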;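 as to nuclei count: percent of the per-plate median nuclei count of sample wells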). The settings on record: exon1htt(103Q)mCFP cell line, aggregate imaging, at 2 µM; inhibition of aggregation: stronger effect = higher value; nuclei count: measured here: cell count, toxicity.
Assay [3] can be described thus: inhibitors of E-selectin induction by TNFa, primary screen, imaging, HUVEC, immunofluorescence, MLSMR starter and 10KST1 sets (AID 487;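 active = visually confirmed hit in the image check and inhibition above 20%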;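 as to inhibition: signal is fraction of cell area covered by stained E-selectin grains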;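 as to nuclei count: 100% = median nuclei count of all wells on the same plate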). The note with it: HUVEC TNFalpha-induced E-selectin immunofluorescence imaging, at 2 µM; inhibition: stronger effect = higher value; nuclei count: measured here: cell number, toxicity.
In assay [4] the target is Voltage-gated potassium channel subunit beta-2 (Rattus norvegicus) (UniProt P62483). As to the kind of experiment: KvBeta enzyme negative modulators, primary screen, biochemical, NADPH fluorescence (AID 622;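 active = fluorescence slope higher than the sample average by over 3 SD, cut at about -0.22 in these data, passing the limit was not always enough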;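 also: slope of raw intensity against log time taken from 70 to 1610 s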). The settings on record: recombinant KvBeta, 4-cyanobenzaldehyde reduction, at 10 µM, stronger effect = higher value.
Chain of Voltage-gated potassium channel subunit beta-2 (Rattus norvegicus) (P62483 whole entry, looked up): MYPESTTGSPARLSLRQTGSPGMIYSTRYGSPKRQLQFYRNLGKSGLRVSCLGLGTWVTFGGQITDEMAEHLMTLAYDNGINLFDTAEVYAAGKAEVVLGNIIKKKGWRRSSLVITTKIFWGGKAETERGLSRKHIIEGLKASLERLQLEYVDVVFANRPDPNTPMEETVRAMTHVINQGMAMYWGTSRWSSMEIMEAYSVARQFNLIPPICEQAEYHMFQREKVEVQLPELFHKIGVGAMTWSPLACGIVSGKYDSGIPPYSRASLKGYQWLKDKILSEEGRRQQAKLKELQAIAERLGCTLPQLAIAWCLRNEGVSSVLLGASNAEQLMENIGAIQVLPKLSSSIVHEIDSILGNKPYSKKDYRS
For assay [5] the target is unchanged. Description: KvBeta positive modulators, primary screen, biochemical, NADPH fluorescence (AID 623;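 active = NADPH fluorescence slope more negative than the mean of all samples by about 3 SD, 99.7% confidence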;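 also: fluorescence intensity change per second fitted from 20 to 320 s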). The note with it: Recombinant KvBeta, NADPH fluorescence decrease slope, 10 min; at 10 µM; stronger effect = lower value.
In assay [6] the target is Muscarinic acetylcholine receptor M4 (Homo sapiens) (UniProt P08173). Description: compounds altering M4/GIRK thallium flux, either direction, primary screen, M4 allosteric agonist project, cell-based, HEK293 M4/GIRK, BTC-AM (AID 625;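 active = fluorescence slope after compound addition differing from the mean of all tested samples at 99.7% confidence, mostly higher but some lower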;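 also: thallium influx through GIRK channels coupled to M4 in HEK293 cells with BTC-AM dye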). The note with it: at 10 µM, actives lie on both sides. The gist of the method: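 Assay system: HEK293 cells with M4 receptor and GIRK channels / Controls: carbachol and DMSO controls / Schedule: 1 h dye loading, 2 min kinetic read / Technique: kinetic fluorescence with BTC-AM dye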
Chain of Muscarinic acetylcholine receptor M4 (Homo sapiens) (P08173 whole entry, looked up): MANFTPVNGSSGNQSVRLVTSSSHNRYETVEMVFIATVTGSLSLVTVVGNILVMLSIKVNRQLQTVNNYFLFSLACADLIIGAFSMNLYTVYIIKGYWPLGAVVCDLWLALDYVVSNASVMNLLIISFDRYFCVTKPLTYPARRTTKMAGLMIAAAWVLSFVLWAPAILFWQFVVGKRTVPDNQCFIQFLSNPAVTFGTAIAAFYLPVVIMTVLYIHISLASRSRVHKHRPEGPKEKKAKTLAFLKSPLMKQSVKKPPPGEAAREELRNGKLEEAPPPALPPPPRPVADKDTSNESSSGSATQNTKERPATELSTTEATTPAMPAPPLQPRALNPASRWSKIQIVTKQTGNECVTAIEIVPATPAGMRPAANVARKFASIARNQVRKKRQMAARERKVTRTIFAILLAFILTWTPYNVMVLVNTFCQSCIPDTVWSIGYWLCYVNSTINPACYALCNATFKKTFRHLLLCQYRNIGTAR

Assay [7] is described as follows: inhibitors of Sendai virus-induced IRF3 signaling, primary screen, TLR/RLR signaling modifier project, cell-based, Sendai virus stimulus, luciferase, 10K MLSCN set (AID 602276;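 active = inhibition at or above 50% at 10 µM; inactive = inhibition below 50%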;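 also: firefly luciferase from ISG56 promoter only with Renilla not read in this screen; 0% = Sendai virus plus DMSO and 100% = medium plus DMSO without virus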). The note with it: HEK293 RL24 IRF3 luciferase reporter, at 10 µM, stronger effect = higher value.
A short description of assay [8]: inhibitors of poly I:C-induced TLR3 signaling, primary screen, cell-based, poly I:C stimulus, luciferase, 10K MLSCN set (AID 602277;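 active = inhibition of the reporter signal at or above 50%; inactive = inhibition below 50%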). The settings on record: HEK293-TLR3 RL24 IRF3 luciferase reporter, at 10 µM, stronger effect = higher value. (In a reporter assay the amount or activity of a reporter protein is the signal.)

One may read the inhibition as the drop in the measured response relative to a control, in per cent. Consider `O=C1c2ccccc2C(=O)N1OCc1ccccc1`, for which, in assay [1], the cell count stood at 457. Further, the inhibition in assay [1] is -6% (inactive); in assay [3], -71.8% (inactive); in assay [7], 16.6% (inactive); in assay [8], 21.5% (inactive). Moreover, in assay [2], the inhibition of aggregation is 13.7% (inactive). Moreover, the nuclei count was determined as 80.1% in assay [2] and 126% in assay [3]. For the same compound, the fluorescence slope in assay [4] was -0.608 (inactive); in assay [6] it was 0.00373 (inactive). Moreover, the NADPH fluorescence slope in assay [5] is -3.7e-05 (inactive).

Consider `COC(=O)C1=C(C)NC(=O)C1(NC(=O)c1cccnc1)C(F)(F)F` (configuration not stated), for which the cell count in assay [1] came out at 609. Besides, the inhibition in assay [1] is -3.9% (inactive); in assay [3], -68.7% (inactive); in assay [7], -31.4% (inactive); in assay [8], 56.2% (active). The inhibition of aggregation in assay [2] is -6.9% (inactive). The nuclei count came out at 87.8% in assay [2] and 103% in assay [3]. Moreover, the fluorescence slope in assay [4] is -0.565 (inactive); in assay [6] it was 0.00444 (inactive). Further, in assay [5], the NADPH fluorescence slope is -2.9e-05 (inactive).

As for `CCn1c(CSc2ncccn2)nnc1SCC(=O)N1c2ccccc2CC1C` (configuration not stated), the cell count in assay [1] turned out to be 644. The inhibition in assay [1] was 27.9% (active); in assay [3], -3.3% (inactive); in assay [7], 12.2% (inactive); in assay [8], 0.579% (inactive). Besides, the inhibition of aggregation in assay [2] was -1.3% (inactive). Moreover, the nuclei count was found to be 103% in assay [2] and 95.8% in assay [3]. Also, the fluorescence slope in assay [4] was -0.446 (inactive); in assay [6], 0.00475 (inactive). The NADPH fluorescence slope in assay [5] was -7.9e-06 (inactive).

`N#CC1=C(N)n2c(s/c(=C\c3ccco3)c2=O)=C(C#N)C1c1ccco1` (configuration not stated): the cell count in assay [1] worked out at 422. The inhibition in assay [1] is -2.2% (inactive); in assay [3] it was -34.4% (inactive); in assay [7], 19.5% (inactive); in assay [8], 38% (inactive). Besides, the inhibition of aggregation in assay [2] is 8.3% (inactive). The nuclei count stood at 106% in assay [2] and 116% in assay [3]. Also, the results for the fluorescence slope in assay [4] and in assay [6] were -0.565 (inactive) and 0.00353 (inactive), respectively. The NADPH fluorescence slope in assay [5] is -3.6e-05 (inactive).

As to `COC(=O)C1=C(C)Nc2nnnn2C1c1ccc(Cl)cc1Cl` (configuration not stated), the cell count in assay [1] worked out at 433. Further, the inhibition in assay [1] was 7.3% (inactive); in assay [3] it was 1.2% (inactive); in assay [7] it was 13.6% (inactive); in assay [8], 19.3% (inactive). In assay [2], the inhibition of aggregation is -5.9% (inactive). Also, the nuclei count in assay [2] and in assay [3] was 105% each time. Also, the fluorescence slope in assay [4] was -0.482 (inactive); in assay [6], 0.0056 (inactive). For the same compound, the NADPH fluorescence slope in assay [5] is -4.5e-05 (inactive).

For `CN(C)S(=O)(=O)c1ccc(S(=O)(=O)Nc2ccc3c(c2)oc2ccccc23)cc1`, the cell count in assay [1] came to 414. Also, the inhibition is -7.9% (inactive) in assay [1], 4.6% (inactive) in assay [3], -8.93% (inactive) in assay [7] and -1.94% (inactive) in assay [8]. For the same compound, the inhibition of aggregation in assay [2] is -3.8% (inactive). The results for the nuclei count in assay [2] and in assay [3] were 107% and 92%, respectively. Further, the figures for the fluorescence slope in assay [4] and in assay [6] were -0.54 (inactive) and 0.00569 (inactive), respectively. Further, in assay [5], the NADPH fluorescence slope is -5.2e-05 (inactive).

Take `CCCCn1nnnc1SCC(=O)N1CCN(C(=O)c2ccco2)CC1`: the cell count in assay [1] is 247. Also, the inhibition in assay [1] was 2.6% (inactive); in assay [3], 15.1% (inactive); in assay [7], 7.65% (inactive); in assay [8], 15.6% (inactive). In addition, the inhibition of aggregation in assay [2] is 22.3% (inactive). The nuclei count in assay [2] was found to be 72.2%; in assay [3], 83.9%. Also, the fluorescence slope in assay [4] is -0.463 (inactive); in assay [6], 0.00637 (inactive). Besides, the NADPH fluorescence slope in assay [5] was -3e-05 (inactive).
